Among all 200,000 compounds or so, about 2,000 (1%) were called active.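 Rule for the calls: active = inhibition above the campaign mean inhibition of all tested compounds plus 3 SD (cut at about 20% in these data); inactive = the rest.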 Shown is part of a subset that was picked to be rich in actives.
target: Neuropeptide Y receptor type 1 (Homo sapiens) (UniProt P25929); assay: NPY-Y1 receptor antagonists, primary screen, cell-based (AID 1040); conditions: HEK293-CNG Y1 cells, membrane potential fluorescence; at 3.6 µM; hits give high values; NPY at EC95, then isoproterenol;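 note: 0% = DMSO wells given NPY plus isoproterenol and 100% = isoproterenol alone without NPY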
Sequence (P25929 whole entry, looked up): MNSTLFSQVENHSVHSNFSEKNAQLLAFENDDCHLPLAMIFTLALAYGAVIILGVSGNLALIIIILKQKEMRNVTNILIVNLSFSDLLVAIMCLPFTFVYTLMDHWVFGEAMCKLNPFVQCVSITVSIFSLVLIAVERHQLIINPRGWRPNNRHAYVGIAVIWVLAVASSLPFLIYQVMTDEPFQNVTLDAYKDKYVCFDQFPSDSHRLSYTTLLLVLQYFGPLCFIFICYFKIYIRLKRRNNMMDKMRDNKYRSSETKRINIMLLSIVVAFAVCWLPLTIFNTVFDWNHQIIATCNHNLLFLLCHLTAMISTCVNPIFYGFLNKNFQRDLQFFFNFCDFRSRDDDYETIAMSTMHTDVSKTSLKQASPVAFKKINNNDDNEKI
Summary of the method: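 Test system – HEK293 Y1/CNG channel cell line · Also added – NPY agonist 25 nM, then isoproterenol 1 µM plus Ro 20-1724 25 µM · Compound dosing – one concentration, 3.6 µM, in 0.4% DMSO · Schedule – compound incubation 1 h at room temperature, readout 45 min post-stimulation · Technique – fluorescence, membrane potential probe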

inhibition, active:
CCC/C=C(\CCC)C(NC(=O)Cc1ccccc1)c1ccc(C(=O)OC)cc1 (centres undefined) 26.8%
O=C(CN1C(=O)NC(Cc2ccccc2)(Cc2ccccc2)C1=O)NCC1CCCCC1 68.1%
COc1ccc2c(c1)C(C)=CC(C)(C)N2C(=O)CNCc1ccc2c(c1)OCO2 27.3%
O=c1c2ccccc2c(-c2ccc(F)cc2)nn1-c1ccc(C(F)(F)F)cc1 21.4%
CCCCNC(=O)c1onc(CSc2cccc(OC)c2)c1C(=O)O 28.4%
c1ccc2c(NC3C4CC5CC(C4)CC3C5)nc(N3CCOCC3)nc2c1 (centres undefined) 31.8%

inhibition, inactive:
O=C(OCc1cc(Cl)ccc1OC(F)F)c1cccnc1 -0.25%
O=C(Nc1ccncc1)c1cc2ccccc2o1 -5.2%
CCOC(=O)C1CCN(C(=O)/C=C/c2cc(OC)c(OC)c(OC)c2)CC1 -1.4%
O=S(=O)(NCc1ccccc1)c1ccc(S(=O)(=O)N2CCCC2)cc1 1%
CC(NC(=O)COC(=O)C1CCN(S(=O)(=O)c2ccccc2C(F)(F)F)CC1)c1ccccc1 (centres undefined) -0.58%
CN(C)CCNC(=O)Cc1ccc([N+](=O)[O-])cc1 -2.56%
O=C(CSc1nc2ccc(Nc3nc(N4CCOCC4)nc(N4CCOCC4)n3)cc2s1)NCc1ccco1 2.78%
c1cncc(-c2nnc3n2C2(CCCCC2)Cc2ccccc2-3)c1 1.15%
c1ccc2[nH]c(-c3nc4ccccc4[nH]3)nc2c1 0.38%
O=C(Nc1nc2ccc([N+](=O)[O-])cc2s1)c1ccc(S(=O)(=O)N2CCCc3ccccc32)cc1 -0.71%
O=C1NC(=Nc2ccc(Cl)cc2)SC1Cc1cccc(Cl)c1Cl (centres undefined) -1.29%
COc1ccccc1NC(=O)COC(=O)Cc1ccc(S(=O)(=O)N2CCCCC2)s1 -4.82%
O=C(CCC(=O)OCc1ccc(Cl)cc1)Nc1ccccc1 -2.82%
CCOC(=O)C1CCCN(C(=O)c2cccc(S(=O)(=O)N3CCOCC3)c2)C1 (centres undefined) -0.08%
Cc1ccc(OCC(=O)N/N=C\c2ccco2)c(C)c1 7.4%
Cc1cc(SCC(=O)c2ccccc2)nc(SCC(=O)c2ccccc2)n1 18.3%
Cc1ccc(COc2ccc(/C=N/NC(=O)CN3CCCCC3)cc2)cc1 16.6%
O=C(Nc1ccc(F)cc1)N1CCCC(c2nc3c(nnn3Cc3ccccc3Cl)c(=O)[nH]2)C1 (centres undefined) -6.56%
Cc1ccc(NC(=O)C(=O)NCC2CCN(C(=O)c3cccc([N+](=O)[O-])c3)CC2)cc1 -1.84%
CN(C)c1ccc(C(CNC(=O)c2ccc(F)cc2)c2c[nH]c3ccccc23)cc1 (centres undefined) -7.11%
COc1ccccc1CNC(=O)C1CCN(c2nc3ccccc3o2)CC1 -3.62%
COc1ccc(OC)c(CNC(=O)C2CCCN(c3nc4ccccc4o3)C2)c1 (centres undefined) 7.8%
C/C=C/c1ccc(OCC(O)CN2CCCCCCC2)c(OC)c1 (centres undefined) 16.4%

Source: PubChem BioAssay AID1040 (The Scripps Research Institute Molecular Screening Center, 2008)
